M4 PAM: CHRM4 positive allosteric modulation; P08173; CHO-K1 hM4/Gqi5, Fluo-8 calcium fluorescence, ACh EC20; 0% = ACh EC20, 100% = maximal ACh; activation, % at 3 µM; 360,000 tested, 0.4% active;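 active = activation above its plate's cutoff, the mean activation of sample wells plus 3 SD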
Target sequence (P08173 whole entry, looked up): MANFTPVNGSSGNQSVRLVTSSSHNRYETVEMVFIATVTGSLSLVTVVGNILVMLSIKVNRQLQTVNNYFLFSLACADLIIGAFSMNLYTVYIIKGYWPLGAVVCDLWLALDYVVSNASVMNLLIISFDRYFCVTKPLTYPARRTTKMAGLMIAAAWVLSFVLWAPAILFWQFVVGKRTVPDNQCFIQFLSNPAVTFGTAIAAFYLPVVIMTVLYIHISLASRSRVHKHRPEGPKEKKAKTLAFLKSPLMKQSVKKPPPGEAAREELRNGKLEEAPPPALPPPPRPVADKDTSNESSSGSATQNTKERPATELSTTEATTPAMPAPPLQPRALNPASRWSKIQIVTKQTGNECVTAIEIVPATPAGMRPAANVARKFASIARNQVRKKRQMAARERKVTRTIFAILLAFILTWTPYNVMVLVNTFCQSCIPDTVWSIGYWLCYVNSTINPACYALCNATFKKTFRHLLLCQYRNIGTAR
CHRM4 antagonist: antagonists of human muscarinic M4 receptor (CHRM4); P08173; CHO-hM4 cells, ACh EC80, Fluo-8 calcium fluorescence; inhibition, % at 3 µM; 360,000 tested, 0.73% active;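 active = inhibition above its plate's cutoff, the mean inhibition of sample wells plus 3 SD, cut at about 27% in these data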
M4 ag: agonists of human muscarinic M4 receptor (CHRM4) | CHO-K1 hM4/Gqi5, Fluo-8 calcium fluorescence; vehicle 0%, full acetylcholine response 100% | P08173 | activation, % at 3 µM | 360,000 tested, 0.14% active;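 active = activation above the run mean over all test wells plus 3 SD, cut at about 32% in these data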;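 also: peak over basal fluorescence ratio per well then scaled between controls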
CHRM5 antagonist: antagonists of human muscarinic M5 receptor (CHRM5) | P08912 | CHO-hM5 cells, Fluo-8 calcium fluorescence, ACh EC80 | inhibition, % at 3 µM | 360,000 tested, 0.59% active | AID 624040;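 active = inhibition above a per-plate cutoff, the mean of that plate's test compounds plus 3 SD, cut at about 27% in these data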
M5 ag: agonists of human muscarinic M5 receptor (CHRM5) | CHO-K1 hM5 cells, Fluo-8 calcium fluorescence; 0% DMSO wells, 100% maximal acetylcholine response | activation, % at 3 µM | AID 624037 | 360,000 tested, 0.19% active | P08912;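 active = activation above the run's mean over test compounds plus 3 SD, cut at about 23% in these data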;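 also: signal is peak over basal fluorescence ratio across the kinetic read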
M5 PAM: potentiates acetylcholine response at human M5 receptor. activation, % at 3 µM. 360,000 tested, 0.3% active. AID 624038. CHO-K1 hM5, Fluo-8 calcium, ACh EC20 PAM; 0% = ACh EC20, 100% = ACh EC100. P08912;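 active = activation above the run cutoff, the mean activation of all test compounds plus 3 SD, cut at about 18% in these data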
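Measured by: Fluo-8 calcium fluorescence; material: human M5 receptor in CHO-K1 cells; schedule: Post-acetylcholine fluorescence recording 140 s; benchmarks: low control EC20 acetylcholine (0%), high control EC100 acetylcholine (100%); read-out: Max/basal fluorescence ratio as % of EC20–EC100 ACh window; compound: single dose, 3 µM nominal final test concentration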
Large screens that a line does not name were inactive. Only some compounds are listed: those with a hit (about 1.9% of all), similar ones and a draw of the others.

Cc1ccccc1C(=O)NNC(=S)NC(=O)c1ccc(Cl)cc1Cl	M4 ag 84, M5 ag 53
CCOC(=O)c1c(-c2ccc(C)o2)csc1NC(=O)COC(=O)c1cccs1	CHRM4 antagonist 29
Cc1cc(OC(F)F)ccc1NC(=O)Nc1ccc([N+](=O)[O-])cc1	CHRM5 antagonist 27
O=C1C=CC2(C=C1)O[C@H](Cc1ccccc1)[C@@H](Cc1ccccc1)O2	CHRM4 antagonist 62
OC(c1cccc(Cl)c1)c1ncc(-c2cccc3ccccc23)[nH]1 (stereo not drawn)	none
CN1CCN(S(=O)(=O)c2ccccc2)C(c2ccccc2)C1 (stereo not drawn)	none
CN(Cc1ccccc1)S(=O)(=O)c1ccc(NC(=O)c2ccccc2C(=O)O)cc1	none
Cc1c(Cl)cccc1NC(=O)CNC(=O)c1ccc(F)cc1	none
COc1ccc2c(c1)OC[C@H]1[C@H]2N2C(=O)c3cc(Cl)ccc3NC(=O)[C@@]2(C)[C@H]1c1ccccc1	CHRM4 antagonist 36
O=c1c2cc(NC(=S)NCCCN3CCC(Cc4ccccc4)CC3)ccc2nc2n1CCCCC2	CHRM4 antagonist 44
CC(C)(C)c1ccc(OCC(=O)O/N=C(\N)c2ccncc2)cc1	none
CS(=O)(=O)c1ccccc1C(=O)Nc1ccc(-c2nc3ccccc3[nH]2)cc1	none
CCOCCn1ccc2c(OCC(=O)NCc3ccccc3)cccc2c1=O	none
CCc1cc(-c2cnnn2Cc2ccccc2)ccc1-c1cn(CC(C)C)nn1	none
O=C(Nc1ccc(Oc2ccccc2)cc1)c1ccc2sc([C@H]3C[C@H](O)[C@@H](CO)O3)nc2c1	CHRM4 antagonist 28.2
COc1ccc(CC2(CO)CCN(CC3=Cc4cc(Cl)ccc4OC3)CC2)cc1	CHRM4 antagonist 29
CCOC(=O)C1=CCN(S(=O)(=O)c2ccc(Br)cc2)C1c1cccc(C)c1 (stereo not drawn)	none
CCc1c(C2(O)CCCCC2)[nH]c2cnccc12	none
CCOC(=O)C1=NN(c2ccccc2)C2C(=O)N(c3ccccc3OC)C(=O)C12 (stereo not drawn)	CHRM5 antagonist 27
O=C(c1cc(-c2ccc(Cl)cc2)n[nH]1)N1CCc2ccccc2C1	none
CCOC(=O)C1C(=O)C=C(/C=C/c2ccc(N(C)C)cc2)CC1c1ccccc1 (stereo not drawn)	M5 ag 29
COc1ccc(C2(C)NC(=O)N(CC(=O)c3cc(C)n(C4CC4)c3C)C2=O)cc1 (stereo not drawn)	M4 ag 35.3, M5 ag 42.0
CNc1ccc2ncc(-c3cccc(C(=O)N(C)C)c3)n2n1	none
CCOC(=O)N1CCN(C(=O)c2ccc3c(=O)n(CCC4=CCCCC4)c(=O)[nH]c3c2)CC1	CHRM4 antagonist 39
CN(C)CCCOC(=O)c1ccccc1Cl	none
O=C(Nc1ccccc1N1CCOCC1)c1ccccc1NS(=O)(=O)c1ccc(F)c(F)c1	M5 PAM 35.5
CC(C)n1c(CNC(=O)c2ccccc2F)nnc1SCC(=O)c1ccc(F)cc1	none
CCC1(CC)NC(=O)N(CC(=O)N2CCc3ccccc32)C1=O	M4 PAM 19, M5 PAM 20
Cc1nnc(SCC(=O)N2N=C(c3ccc(Cl)cc3)CC2c2ccco2)[nH]c1=O (stereo not drawn)	M4 PAM 23.5
CC(C)CNCC(=O)N1c2ccccc2Sc2ccccc21	CHRM4 antagonist 52, CHRM5 antagonist 74
CCCCN1C(=O)N(c2ccc(Cl)cc2)C(C)(O)CC1(C)C (stereo not drawn)	none
CC(C)S(=O)(=O)NC(=O)C1(C)CCN1C(=O)Cc1ccccc1 (stereo not drawn)	CHRM5 antagonist 28.8
C[C@H](CO)N1C[C@H](C)[C@H](CN(C)Cc2ccc(Oc3ccccc3)cc2)Oc2cc(Br)ccc2S1(=O)=O	none
CC1CCCN(C(=O)CCNS(=O)(=O)c2ccc3c(c2)c(=O)n(C)c(=O)n3C)C1 (stereo not drawn)	M4 PAM 15
COc1ccc2c(/C=N/NS(=O)(=O)c3ccc(C)cc3)c[nH]c2c1	none
CC1Sc2ccc(S(=O)(=O)CCC(=O)NC(C)c3ccccc3)cc2NC1=O (stereo not drawn)	none
O=C(N/N=C/C(Br)=C\c1ccccc1)c1cccs1	M5 PAM 23
CC(=O)Nc1ccc(NC(=O)C(C)OC(=O)c2ccc3c(c2)OCCO3)cc1 (stereo not drawn)	M4 PAM 32
CC(=O)Nc1ccc(NC(=O)CNC(=O)c2sc3ccccc3c2Cl)cc1	none
Cc1ccc(S(=O)(=O)N(C)CC(=O)NCc2ccncc2)cc1	none
CN1OC[C@@H]2CN(C(=O)c3cccc4ccccc34)[C@H](c3ccccc3Br)C[C@@H]21	none
COc1cccc(NC(=O)CN(C)C(=O)Cn2cnc3ccccc3c2=O)c1	CHRM5 antagonist 100
COc1ccc2c(c1)[nH]c1c(N3CCN(Cc4ccc5c(c4)OCO5)CC3)ncnc12	CHRM5 antagonist 32
CC(=O)Nc1ccnn1C1CCN(C(=O)c2cccc(C)c2C)CC1	none
Cc1cc(F)ccc1S(=O)(=O)N(CC(=O)N1CCOCC1)CC(=O)N1CCOCC1	M4 PAM 25
O=[N+]([O-])c1ccc(Oc2ccc(S(=O)(=O)Nc3ccccc3)cc2)cc1	CHRM4 antagonist 53, M4 ag 39, CHRM5 antagonist 43
CCCCCCCCCCCCCCCC[n+]1cccc2ccccc21	CHRM4 antagonist 52, CHRM5 antagonist 64
CS(=O)(=O)c1ccc(C(=O)OCC(=O)N2CCN(CCC3CCCCC3)CC2)cc1[N+](=O)[O-]	CHRM4 antagonist 29
FC(F)Oc1ccc(NC(=S)NC2CCCCCCC2)cc1	CHRM5 antagonist 33.7
CC1(C(=O)NS(=O)(=O)c2ccc3c(c2)CCO3)CCN1C(=O)COc1ccc(Cl)cc1 (stereo not drawn)	none
CCN(C(=O)c1ccc(Cl)cc1[N+](=O)[O-])c1ccccc1C	none
COc1cc(NCCCC(C)N)c2ncccc2c1 (stereo not drawn)	M5 PAM 22
COc1ccc(C(=O)N(C)CCOc2ccc(Cl)cc2)cc1S(=O)(=O)N1CCCC1	none
Cc1cccc(C(=O)NC(=S)NNC(=O)Cc2ccccc2)c1	none
O=C(C1CCCO1)N1CCN(C(c2ccccc2)c2ccccc2)CC1 (stereo not drawn)	none
S=C(c1ccc(-c2ccc(Cl)cc2Cl)o1)N1CCCCC1	none
Cc1nn(-c2nc3ccccc3s2)c(C)c1Oc1ccccc1O	CHRM4 antagonist 32.3, M4 ag 37.5
O=C(O)c1cc(-c2cccs2)[nH]n1	M4 PAM 28
Cc1cc(-c2nnc(SCC(=O)Nc3nccs3)o2)no1	M5 PAM 20

Source: PubChem BioAssay (The Scripps Research Institute Molecular Screening Center)
